These results are taken from ChEMBL document CHEMBL5053496, “Antibacterial sulfonimidamide-based oligopeptides as type I signal peptidase inhibitors: Synthesis and biological evaluation” (Eur J Med Chem, 2021).

Series [1] concerns Klebsiella pneumoniae. Put plainly: Antibacterial activity against wild type Klebsiella pneumoniae ATCC 13883 assessed as inhibition of bacterial growth measured after 16 to 20 hrs.
Series [2] is described as follows: Inhibition of Escherichia coli LepB using dabcyl-VEVGGTATA GFSPRGLE-EDANS and dabcyl-KLTGFTVKPVQAIA GYEILE-EDANS-OH as substrates preincubated for 10 mins followed by substrate addition by FRET assay. In short, it runs like this:
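FRET assay with recombinant E. coli LepB, final about 50 nM. Enzyme pre-incubated with inhibitor 10 min at 22 °C, then substrate added at 8 µM. Linear fluorescence increase from cleavage followed at 22 °C for 2 h. IC50 from non-linear regression of sigmoidal rate vs. inhibitor concentration curves.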

The subject of series [3] is Escherichia coli. Put plainly: Antibacterial activity against wild type Escherichia coli ATCC 25922 assessed as inhibition of bacterial growth measured after 16 to 20 hrs. The series is classed as functional. The following applies: time 16-20 hrs. In short, it runs like this: (§1)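 Read visually as complete growth inhibition by the unaided eye, with medium-only wells as control.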

Series [4] relates to Acinetobacter baumannii. Put plainly: Antibacterial activity against Acinetobacter baumanii ATCC 19606 assessed as inhibition of bacterial growth measured after 16 to 20 hrs. Particulars: ATCC 19606 = CIP 70.34 = JCM 6841, time 16-20 hrs. The series is classed as functional. In short, it runs like this: as §1
In series [5] the test system is Pseudomonas aeruginosa. Put plainly: Antibacterial activity against wild type Pseudomonas aeruginosa PAO1 assessed as inhibition of bacterial growth measured after 16 to 20 hrs. Format: functional. The following applies: time 16-20 hrs. In short, it runs like this: as §1
Series [6] is described as follows: Hemolytic activity against human RBC assessed as hemolysis measured after 45 mins. Format: ADME, tissue-based, Erythrocyte. Particulars: red blood cells (RBC), read-out: Activity. A digest of the protocol:
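Human RBCs from heparinized blood, washed three times in Tyrode buffer pH 7.4. Final 100 µM compound, 1% DMSO, 50% RBC; 37 °C, 45 min, shaking 250 rpm. Cells spun off, supernatant hemoglobin read at 540 nm. Percent hemolysis relative to 2% Triton X-100 full lysis and buffer-only negative control.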

Series [7] has as its system Escherichia coli. Briefly: Antibacterial activity against Escherichia coli D22 mutant assessed as inhibition of bacterial growth measured after 16 to 20 hrs. Format: functional. The following applies: time 16-20 hrs. A digest of the protocol: (§2)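 MIC read visually as the lowest concentration giving complete growth inhibition to the unaided eye, with medium-only wells as the control.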

For series [8], the system named is Escherichia coli. Briefly: Antibacterial activity against Escherichia coli harboring tolC efflux defective mutant assessed as inhibition of bacterial growth measured after 16 to 20 hrs. The series is classed as functional. Particulars: time 16-20 hrs. A digest of the protocol:
as §2

For series [9], the system named is HepG2. Put plainly: Cytotoxicity against human HepG2 cells assessed as reduction in cell viability measured after 72 hrs by fluorometric assay. Format: cell-based. Particulars: HepG2, 72 h. A digest of the protocol: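 HepG2 cells grown with L-glutamine 2 mM, passaged twice weekly, used up to 20 passages. Seeded at 1000 cells/well in 384-well plates, exposed 72 h. Fluorescence read-out; survival index (%) = test-well fluorescence as percent of control cultures, blanks subtracted. Assay accepted if control signal-to-noise >10, CV <30%, bortezomib positive control SI <5%.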

Series [10] concerns Pseudomonas aeruginosa. Briefly: Antibacterial activity against efflux pump deficient Pseudomonas aeruginosa PAO750 assessed as inhibition of bacterial growth measured after 16 to 20 hrs. Format: functional. Particulars: time 16-20 hrs. A digest of the protocol: as §1
Series [11] relates to Staphylococcus aureus. Put plainly: Antibacterial activity against staphylococcus aureus ATCC 29213 assessed as inhibition of bacterial growth measured after 16 to 20 hrs. Particulars: time 16-20 hrs. Format: functional. In short, it runs like this: as §1

Values after ≈ are worked out from the molar mass of the structure shown.

As usually defined, the MIC is the lowest concentration that inhibits growth of the organism. Usually IC50 stands for the concentration needed to halve the response being measured. For `CCCCCCc1ccc(-c2ccc(S(=O)(=NCCN)N3CCC[C@H]3C(=O)N[C@H](C(=O)N[C@@H](C)C(=O)NC(CC(N)=O)C(=O)N[C@@H](C)B3O[C@@H]4C[C@H]5C[C@H](C5(C)C)[C@]4(C)O3)[C@@H](C)O)cc2)cc1` (stereo not given in full), the MIC in series [1] was greater than 64 µg/mL; in series [3], 64 µg/mL (≈ 67.4 µM); in [4], 64 µg/mL (≈ 67.4 µM); in series [5], greater than 64 µg/mL; in [7], 8 µg/mL (≈ 8.43 µM); in [8], 16 µg/mL (≈ 16.9 µM). For the same compound, the values for the MIC in series [10] and in series [11] were greater than 64 µg/mL and less than 1 µg/mL, respectively. The IC50 was determined as 133 nM in series [2] and 5200 nM in series [9]. Further, in series [6], the hemolysis at 0.75 h came out at 5.32%.

With `CCCCCCCCCCCCS(=O)(=O)N1CCC[C@H]1C(=O)N[C@H](C(=O)N[C@@H](C)C(=O)NC(CC(N)=O)C(=O)N[C@@H](C)B1O[C@@H]2C[C@H]3C[C@H](C3(C)C)[C@]2(C)O1)[C@@H](C)O` (mixture of isomers), the MIC in series [1] was greater than 64 µg/mL; in series [3], greater than 64 µg/mL; in series [4] it was greater than 64 µg/mL; in [5], greater than 64 µg/mL; in series [7], 16 µg/mL; in series [8] it was 8 µg/mL. In addition, the MIC in series [10] was 32 µg/mL; in series [11], less than 1 µg/mL. The IC50 in series [2] is 56 nM; in [9], 1200 nM. The hemolysis at 0.75 h in [6] came to 0.1%.

Turning to `CCCCCCc1ccc(-c2ccc(S(=O)(=O)N3CCC[C@H]3C(=O)N[C@H](C(=O)N[C@@H](C)C(=O)NC(CC(N)=O)C(=O)N[C@@H](C)B3O[C@@H]4C[C@H]5C[C@H](C5(C)C)[C@]4(C)O3)[C@@H](C)O)cc2)cc1` (mixture of isomers), the MIC in series [1], in series [3], in [4], in [5], in series [7] and in [8] was greater than 64 µg/mL in each case. Besides, the MIC in [10] and in series [11] was greater than 64 µg/mL throughout. The IC50 in [2] came out at 71 nM; in series [9], 580 nM. Also, in series [6], the hemolysis at 0.75 h was determined as 14.5%.

Regarding `CCCCCCc1ccc(-c2ccc([S@@](=N)(=O)N3CCC[C@H]3C(=O)N[C@H](C(=O)N[C@@H](C)C(=O)NC(CC(N)=O)C(=O)N[C@@H](C)B3O[C@@H]4C[C@H]5C[C@H](C5(C)C)[C@]4(C)O3)[C@@H](C)O)cc2)cc1` (mixture of isomers), the MIC in series [1] is greater than 64 µg/mL; in [3], greater than 64 µg/mL; in series [4] it was greater than 64 µg/mL; in series [5] it was greater than 64 µg/mL; in series [7], 32 µg/mL; in series [8], 4 µg/mL. Moreover, the figures for the MIC in series [10] and in [11] were greater than 64 µg/mL and 4 µg/mL, respectively. In addition, the IC50 was found to be 1110 nM in series [2] and 2990 nM in [9]. Besides, in series [6], the hemolysis at 0.75 h was determined as 0.35%.

`CCCCCCc1ccc(-c2ccc([S@](=N)(=O)N3CCC[C@H]3C(=O)N[C@H](C(=O)N[C@@H](C)C(=O)NC(CC(N)=O)C(=O)N[C@@H](C)B3O[C@@H]4C[C@H]5C[C@H](C5(C)C)[C@]4(C)O3)[C@@H](C)O)cc2)cc1` (mixture of isomers): the MIC in [1] was greater than 64 µg/mL; in series [3], greater than 64 µg/mL; in series [4], greater than 64 µg/mL; in series [5] it was greater than 64 µg/mL; in series [7], 8 µg/mL; in series [8], 4 µg/mL. The MIC in [10] is greater than 64 µg/mL; in [11], 4 µg/mL. Also, the IC50 in [2] is 1070 nM; in [9], 2950 nM. Also, the hemolysis at 0.75 h in [6] turned out to be 2.15%.
